Data reported in ChEMBL document CHEMBL3425433, “Discovery of bicyclic pyrazoles as class III histone deacetylase SIRT1 and SIRT2 inhibitors” (Bioorg Med Chem Lett, 2015).
Activity calls are given as the source filed them. The rule behind the calls is not given here.

How the values were obtained:
[1] = target: T1, NAD-dependent protein deacetylase sirtuin-1 (Homo sapiens) (UniProt Q96EB6); experiment: Inhibition of His-tagged human recombinant SIRT1 expressed in Escherichia coli at 20 uM using Cbz-Lys(Ac)-AMC as substrate by fluorescence assay
T1 sequence (whole entry): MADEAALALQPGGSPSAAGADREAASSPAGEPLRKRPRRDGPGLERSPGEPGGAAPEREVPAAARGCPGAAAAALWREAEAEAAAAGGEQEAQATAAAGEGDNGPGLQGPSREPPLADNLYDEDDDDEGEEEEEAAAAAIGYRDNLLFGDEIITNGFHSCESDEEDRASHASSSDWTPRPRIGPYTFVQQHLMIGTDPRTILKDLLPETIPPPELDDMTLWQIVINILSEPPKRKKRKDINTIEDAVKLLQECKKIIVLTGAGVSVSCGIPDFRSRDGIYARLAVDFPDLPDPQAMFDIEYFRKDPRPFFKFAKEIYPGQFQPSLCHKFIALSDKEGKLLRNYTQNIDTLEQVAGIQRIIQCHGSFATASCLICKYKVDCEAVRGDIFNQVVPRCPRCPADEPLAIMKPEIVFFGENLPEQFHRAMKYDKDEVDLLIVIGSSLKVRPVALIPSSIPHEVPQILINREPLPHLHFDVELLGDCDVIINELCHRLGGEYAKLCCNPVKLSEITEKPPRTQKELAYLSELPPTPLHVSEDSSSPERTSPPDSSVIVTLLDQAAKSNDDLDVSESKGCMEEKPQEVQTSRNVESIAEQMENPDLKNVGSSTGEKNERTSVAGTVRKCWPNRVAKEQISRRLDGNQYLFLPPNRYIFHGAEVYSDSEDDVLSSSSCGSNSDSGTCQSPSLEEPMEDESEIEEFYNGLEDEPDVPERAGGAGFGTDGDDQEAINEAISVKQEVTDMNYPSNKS
In short: (§1)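 Fluorescence deacetylase assay with in-house Cbz-Lys(Ac)-AMC substrate. Values are means of three experiments on racemic material. Single-point lines were tested at 20 µM, and less than 20% inhibition was scored as no inhibition.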

[2] = target: T2, NAD-dependent protein deacetylase sirtuin-2 (Homo sapiens) (UniProt Q8IXJ6); experiment: Inhibition of His-tagged human recombinant SIRT2 expressed in Escherichia coli at 20 uM using Cbz-Lys(Ac)-AMC as substrate by fluorescence assay; in short: as §1
T2 sequence (whole entry): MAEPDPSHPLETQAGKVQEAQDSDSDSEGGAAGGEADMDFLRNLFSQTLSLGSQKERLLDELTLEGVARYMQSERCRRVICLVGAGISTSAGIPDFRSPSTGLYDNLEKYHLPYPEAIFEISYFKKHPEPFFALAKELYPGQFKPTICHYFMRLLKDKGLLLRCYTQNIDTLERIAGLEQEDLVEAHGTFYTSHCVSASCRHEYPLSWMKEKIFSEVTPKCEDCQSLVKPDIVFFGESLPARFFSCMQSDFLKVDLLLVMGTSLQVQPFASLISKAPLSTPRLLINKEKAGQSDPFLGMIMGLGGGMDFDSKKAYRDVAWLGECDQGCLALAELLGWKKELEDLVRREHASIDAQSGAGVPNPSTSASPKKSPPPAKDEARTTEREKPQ

Histone deacetylase 1 = Histone deacetylase 1 (Homo sapiens, UniProt Q13547); experiment: Inhibition of HDAC1 (unknown origin)
Histone deacetylase 2 = Histone deacetylase 2 (Homo sapiens, UniProt Q92769); experiment: Inhibition of HDAC2 (unknown origin)
[3] = target: T3, Protein deacetylase HDAC6 (Homo sapiens) (UniProt Q9UBN7); experiment: Inhibition of HDAC6 (unknown origin)
T3 sequence (whole entry): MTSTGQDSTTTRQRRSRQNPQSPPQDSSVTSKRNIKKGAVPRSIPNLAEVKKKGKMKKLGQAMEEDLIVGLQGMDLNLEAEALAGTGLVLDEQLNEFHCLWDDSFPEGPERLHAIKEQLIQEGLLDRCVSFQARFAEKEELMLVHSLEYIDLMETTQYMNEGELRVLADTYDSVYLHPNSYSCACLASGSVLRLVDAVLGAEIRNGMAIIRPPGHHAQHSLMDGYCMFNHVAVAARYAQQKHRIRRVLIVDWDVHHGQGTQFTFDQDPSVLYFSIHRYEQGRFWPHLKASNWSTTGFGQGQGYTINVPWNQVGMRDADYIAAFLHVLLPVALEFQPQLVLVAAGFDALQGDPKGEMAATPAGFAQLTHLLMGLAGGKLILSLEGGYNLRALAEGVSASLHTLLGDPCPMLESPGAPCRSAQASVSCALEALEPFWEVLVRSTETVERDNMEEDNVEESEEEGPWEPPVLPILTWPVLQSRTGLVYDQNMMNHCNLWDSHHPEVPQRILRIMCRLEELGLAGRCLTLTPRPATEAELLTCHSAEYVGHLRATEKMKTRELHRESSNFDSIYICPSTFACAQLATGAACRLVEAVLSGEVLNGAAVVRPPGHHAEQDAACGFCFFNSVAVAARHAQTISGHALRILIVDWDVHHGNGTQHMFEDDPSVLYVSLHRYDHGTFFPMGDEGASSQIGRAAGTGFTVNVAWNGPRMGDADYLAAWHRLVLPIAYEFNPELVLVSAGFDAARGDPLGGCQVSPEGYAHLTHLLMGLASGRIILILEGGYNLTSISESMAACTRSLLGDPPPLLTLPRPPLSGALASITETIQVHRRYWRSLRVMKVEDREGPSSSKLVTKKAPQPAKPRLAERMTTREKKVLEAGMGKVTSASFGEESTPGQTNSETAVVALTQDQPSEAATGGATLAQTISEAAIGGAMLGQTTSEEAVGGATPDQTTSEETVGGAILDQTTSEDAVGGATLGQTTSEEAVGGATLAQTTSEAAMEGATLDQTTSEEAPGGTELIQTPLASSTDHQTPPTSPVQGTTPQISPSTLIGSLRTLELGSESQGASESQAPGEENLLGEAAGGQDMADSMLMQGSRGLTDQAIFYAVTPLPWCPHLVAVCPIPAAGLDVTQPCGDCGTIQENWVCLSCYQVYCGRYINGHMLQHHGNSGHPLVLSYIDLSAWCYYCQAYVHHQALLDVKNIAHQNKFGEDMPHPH

[4] = target: Histone deacetylase 4 (Homo sapiens) (UniProt P56524); experiment: Inhibition of HDAC4 (unknown origin)
[5] = target: Histone deacetylase 5 (Homo sapiens) (UniProt Q9UQL6); experiment: Inhibition of HDAC5 (unknown origin)
Chain of Histone deacetylase 5 (Homo sapiens) (Q9UQL6 whole entry): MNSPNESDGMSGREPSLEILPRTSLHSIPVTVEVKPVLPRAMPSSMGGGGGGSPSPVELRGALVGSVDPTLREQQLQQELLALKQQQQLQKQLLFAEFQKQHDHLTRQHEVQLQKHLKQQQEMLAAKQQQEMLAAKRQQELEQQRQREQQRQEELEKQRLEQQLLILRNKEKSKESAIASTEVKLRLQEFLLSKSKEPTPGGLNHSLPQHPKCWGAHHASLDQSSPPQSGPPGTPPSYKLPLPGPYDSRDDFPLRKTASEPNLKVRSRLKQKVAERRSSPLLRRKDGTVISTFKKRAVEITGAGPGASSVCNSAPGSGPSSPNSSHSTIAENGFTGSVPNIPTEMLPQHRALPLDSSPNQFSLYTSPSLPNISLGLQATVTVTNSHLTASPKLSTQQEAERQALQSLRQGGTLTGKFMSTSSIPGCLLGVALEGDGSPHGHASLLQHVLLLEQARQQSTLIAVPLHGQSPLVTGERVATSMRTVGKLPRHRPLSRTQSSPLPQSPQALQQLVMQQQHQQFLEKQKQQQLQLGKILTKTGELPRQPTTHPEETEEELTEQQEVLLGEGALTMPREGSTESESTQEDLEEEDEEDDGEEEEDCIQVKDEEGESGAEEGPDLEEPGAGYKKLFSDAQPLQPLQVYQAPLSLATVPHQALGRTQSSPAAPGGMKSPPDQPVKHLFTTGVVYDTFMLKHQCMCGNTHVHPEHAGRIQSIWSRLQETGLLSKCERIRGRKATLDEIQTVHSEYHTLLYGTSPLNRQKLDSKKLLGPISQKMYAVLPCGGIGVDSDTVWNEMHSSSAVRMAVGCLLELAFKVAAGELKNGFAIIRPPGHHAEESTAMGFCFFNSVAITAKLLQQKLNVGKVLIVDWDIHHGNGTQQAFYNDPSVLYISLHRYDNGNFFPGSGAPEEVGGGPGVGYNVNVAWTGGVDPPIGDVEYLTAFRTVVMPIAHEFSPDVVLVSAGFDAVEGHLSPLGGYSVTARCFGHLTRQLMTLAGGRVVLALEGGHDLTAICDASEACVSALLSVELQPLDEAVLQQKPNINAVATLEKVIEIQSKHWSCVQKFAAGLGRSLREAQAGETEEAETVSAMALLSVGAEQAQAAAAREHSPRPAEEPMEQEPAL

Chain of Histone deacetylase 4 (Homo sapiens) (P56524 whole entry): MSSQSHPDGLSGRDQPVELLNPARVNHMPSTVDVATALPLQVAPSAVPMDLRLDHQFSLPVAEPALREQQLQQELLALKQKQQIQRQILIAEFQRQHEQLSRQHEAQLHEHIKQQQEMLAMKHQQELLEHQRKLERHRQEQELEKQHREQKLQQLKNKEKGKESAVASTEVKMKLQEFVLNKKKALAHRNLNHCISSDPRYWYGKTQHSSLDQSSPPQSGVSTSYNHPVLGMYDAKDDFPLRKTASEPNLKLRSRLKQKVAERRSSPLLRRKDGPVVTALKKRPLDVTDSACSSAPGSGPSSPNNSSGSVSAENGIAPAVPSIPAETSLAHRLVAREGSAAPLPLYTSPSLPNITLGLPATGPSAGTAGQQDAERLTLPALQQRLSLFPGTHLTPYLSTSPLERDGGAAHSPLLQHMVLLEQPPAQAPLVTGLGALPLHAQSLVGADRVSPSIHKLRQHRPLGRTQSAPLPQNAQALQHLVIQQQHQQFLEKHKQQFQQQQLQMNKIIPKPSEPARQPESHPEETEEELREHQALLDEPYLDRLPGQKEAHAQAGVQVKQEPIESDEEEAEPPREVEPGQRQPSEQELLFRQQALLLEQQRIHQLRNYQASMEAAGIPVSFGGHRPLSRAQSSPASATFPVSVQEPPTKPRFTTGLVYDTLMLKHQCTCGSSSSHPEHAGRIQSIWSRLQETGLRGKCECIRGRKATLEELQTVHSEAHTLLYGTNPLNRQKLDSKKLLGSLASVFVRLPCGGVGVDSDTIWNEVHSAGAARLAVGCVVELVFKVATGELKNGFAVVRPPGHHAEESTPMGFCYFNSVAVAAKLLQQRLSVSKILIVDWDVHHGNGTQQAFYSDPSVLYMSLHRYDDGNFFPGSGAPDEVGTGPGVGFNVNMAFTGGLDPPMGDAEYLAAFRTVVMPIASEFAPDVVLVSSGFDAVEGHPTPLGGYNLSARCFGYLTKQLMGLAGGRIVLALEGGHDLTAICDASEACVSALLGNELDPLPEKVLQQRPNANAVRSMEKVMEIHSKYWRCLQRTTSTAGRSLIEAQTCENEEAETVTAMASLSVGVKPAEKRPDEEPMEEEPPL
Chain of Histone deacetylase 1 (Q13547 whole entry): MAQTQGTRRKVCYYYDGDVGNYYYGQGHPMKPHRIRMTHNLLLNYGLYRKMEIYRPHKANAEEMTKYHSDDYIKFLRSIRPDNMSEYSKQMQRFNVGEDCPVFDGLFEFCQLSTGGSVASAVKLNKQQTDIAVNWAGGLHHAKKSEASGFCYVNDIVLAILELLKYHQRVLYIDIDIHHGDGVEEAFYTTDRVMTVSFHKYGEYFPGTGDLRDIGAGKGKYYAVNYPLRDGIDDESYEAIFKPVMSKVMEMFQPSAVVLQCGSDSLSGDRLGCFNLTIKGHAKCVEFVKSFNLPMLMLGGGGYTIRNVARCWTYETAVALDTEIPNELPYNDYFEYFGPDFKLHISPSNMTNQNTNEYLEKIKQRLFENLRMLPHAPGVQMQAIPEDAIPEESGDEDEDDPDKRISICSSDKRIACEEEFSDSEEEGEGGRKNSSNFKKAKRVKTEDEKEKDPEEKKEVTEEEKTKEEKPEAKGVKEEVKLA
Chain of Histone deacetylase 2 (Q92769 whole entry): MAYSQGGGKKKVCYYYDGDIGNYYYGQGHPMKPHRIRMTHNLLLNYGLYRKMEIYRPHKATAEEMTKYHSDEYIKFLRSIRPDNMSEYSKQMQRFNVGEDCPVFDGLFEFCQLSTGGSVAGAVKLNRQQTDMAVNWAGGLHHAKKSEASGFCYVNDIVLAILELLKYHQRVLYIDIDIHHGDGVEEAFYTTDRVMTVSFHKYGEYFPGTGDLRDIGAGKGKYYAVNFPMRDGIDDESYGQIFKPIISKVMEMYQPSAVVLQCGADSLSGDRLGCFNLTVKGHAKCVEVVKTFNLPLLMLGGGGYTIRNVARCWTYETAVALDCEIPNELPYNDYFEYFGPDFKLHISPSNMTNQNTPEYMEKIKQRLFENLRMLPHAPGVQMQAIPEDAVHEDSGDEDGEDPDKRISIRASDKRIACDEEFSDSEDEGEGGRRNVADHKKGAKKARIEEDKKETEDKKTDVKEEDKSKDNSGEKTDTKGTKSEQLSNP

inhibition [1] [%] | inhibition [2] [%] | inhibition (Histone deacetylase 1) | inhibition (Histone deacetylase 2) | inhibition [3] | inhibition [4] | inhibition [5] | SMILES
< 20 | < 20 | inactive | inactive | inactive | inactive | inactive | CCOC(=O)C1CCCc2c(-c3ccc(Cl)c(F)c3)n[nH]c21 (racemic)
< 20 | < 20 | inactive | inactive | inactive | inactive | inactive | Cn1cc(-c2n[nH]c3c2CCCC3C(N)=O)c2ccccc21 (racemic)
24 | < 20 | inactive | inactive | inactive | inactive | inactive | NC(=O)C1CCCc2c(-c3ccc(Cl)cc3Cl)n[nH]c21 (racemic)
42 | < 20 | inactive | inactive | inactive | inactive | inactive | NC(=O)C1CCCc2c(-c3ccc(F)cc3)n[nH]c21 (racemic)
27 | < 20 | inactive | inactive | inactive | inactive | inactive | NC(=O)C1CCCc2c(-c3cccc(Cl)c3)n[nH]c21 (racemic)
44 | < 20 | inactive | inactive | inactive | inactive | inactive | NC(=O)C1CCCc2c(-c3ccccc3)n[nH]c21 (racemic)

More lines, now with the values behind:

SMILES | inhibition [1] [%] | inhibition [2] [%] | inhibition (Histone deacetylase 1) | inhibition (Histone deacetylase 2) | inhibition [3] | inhibition [4] | inhibition [5]
CNC(=O)C1CCCc2c(-c3ccc(Cl)cc3)n[nH]c21 (racemic) | < 20 | < 20 | inactive | inactive | inactive | inactive | inactive
COc1ccc(-c2n[nH]c3c2CCCC3C(N)=O)cc1 (racemic) | < 20 | < 20 | inactive | inactive | inactive | inactive | inactive
Cn1c(-c2n[nH]c3c2CCCC3C(N)=O)cc2cc(Cl)ccc21 (racemic) | 31 | 51 | inactive | inactive | inactive | inactive | inactive
NC(=O)C1CCCc2c(-c3cc4cc(Br)ccc4s3)n[nH]c21 (racemic) | 38 | 33 | inactive | inactive | inactive | inactive | inactive
NC(=O)C1CCCc2c(-c3cc4ccccc4[nH]3)n[nH]c21 (racemic) | 46 | 43 | inactive | inactive | inactive | inactive | inactive
NC(=O)C1CCCc2c(-c3ccc(C(F)(F)F)cc3)n[nH]c21 (racemic) | < 20 | < 20 | inactive | inactive | inactive | inactive | inactive
NC(=O)C1CCCc2c(-c3ccccc3Cl)n[nH]c21 (racemic) | < 20 | 11 | inactive | inactive | inactive | inactive | inactive
NC(=O)C1CCCc2c(-c3cccs3)n[nH]c21 (racemic) | 47 | < 20 | inactive | inactive | inactive | inactive | inactive
